From ChEMBL document CHEMBL1921669, “In vivo PET imaging of histone deacetylases by 18F-suberoylanilide hydroxamic acid (18F-SAHA)” (J Med Chem, 2011)

Tests used:
Histone deacetylase 1 = Histone deacetylase 1 (Homo sapiens, UniProt Q13547); test: Inhibition of human recombinant full-length HDAC1 using fluorophore conjugated substrate by fluorescence assay
Histone deacetylase 2 = Histone deacetylase 2 (Homo sapiens, UniProt Q92769); test: Inhibition of human recombinant full-length HDAC2 using fluorophore conjugated substrate by fluorescence assay
Histone deacetylase 3 = Histone deacetylase 3 (Homo sapiens, UniProt O15379); test: Inhibition of human recombinant full-length HDAC3 using fluorophore conjugated substrate by fluorescence assay
[1] = molecular target: T1, Protein deacetylase HDAC6 (Homo sapiens, UniProt Q9UBN7); test: Inhibition of human recombinant full-length HDAC6 using fluorophore conjugated substrate by fluorescence assay
T1 sequence (Q9UBN7 whole entry): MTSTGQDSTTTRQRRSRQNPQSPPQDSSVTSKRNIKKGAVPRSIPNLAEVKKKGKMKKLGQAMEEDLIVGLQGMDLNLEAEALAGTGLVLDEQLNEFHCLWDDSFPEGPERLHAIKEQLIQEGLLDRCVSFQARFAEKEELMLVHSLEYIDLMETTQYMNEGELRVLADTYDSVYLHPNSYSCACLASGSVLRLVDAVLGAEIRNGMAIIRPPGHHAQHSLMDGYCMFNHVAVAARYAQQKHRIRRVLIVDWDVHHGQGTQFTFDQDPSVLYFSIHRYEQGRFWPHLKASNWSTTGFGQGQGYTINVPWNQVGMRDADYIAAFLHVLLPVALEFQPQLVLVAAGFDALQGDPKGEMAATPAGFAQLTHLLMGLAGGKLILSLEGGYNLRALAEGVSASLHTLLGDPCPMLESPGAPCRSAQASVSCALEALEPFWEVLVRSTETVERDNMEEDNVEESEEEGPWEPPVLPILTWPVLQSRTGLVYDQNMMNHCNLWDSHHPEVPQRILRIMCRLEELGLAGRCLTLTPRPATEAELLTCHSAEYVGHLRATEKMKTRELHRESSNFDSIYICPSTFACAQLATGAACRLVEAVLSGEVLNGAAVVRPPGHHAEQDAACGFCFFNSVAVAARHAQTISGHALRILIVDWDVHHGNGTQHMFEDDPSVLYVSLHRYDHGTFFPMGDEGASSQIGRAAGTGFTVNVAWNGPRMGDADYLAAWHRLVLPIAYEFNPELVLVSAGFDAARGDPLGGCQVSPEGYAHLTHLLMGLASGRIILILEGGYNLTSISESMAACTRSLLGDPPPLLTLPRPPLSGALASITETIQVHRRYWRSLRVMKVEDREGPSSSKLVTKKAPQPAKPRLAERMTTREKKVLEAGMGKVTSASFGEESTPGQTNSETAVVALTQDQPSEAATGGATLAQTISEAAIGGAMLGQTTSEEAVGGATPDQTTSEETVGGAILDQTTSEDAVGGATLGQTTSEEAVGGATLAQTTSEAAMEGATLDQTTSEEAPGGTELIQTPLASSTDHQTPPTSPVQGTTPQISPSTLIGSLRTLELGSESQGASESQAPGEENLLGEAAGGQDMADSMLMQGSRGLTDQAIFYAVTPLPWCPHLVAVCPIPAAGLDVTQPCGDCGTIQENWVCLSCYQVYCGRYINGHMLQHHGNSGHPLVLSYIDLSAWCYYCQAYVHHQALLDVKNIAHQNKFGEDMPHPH

Mus musculus [2] = test: Biodistribution in human A2780 cells xenografted Nu/Nu mouse tumor at 2 mg in 100 uL of 60% PEG400 40% water, ip by PET-CT analysis; format: ADME, organism-based, Neoplasm; settings: in vivo, TDE = time-dependent effect
Method in brief: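 Nu/Nu mice (n = 5) carried subcutaneous A2780 human ovarian cancer implants (10⁶ cells in Matrigel per flank) and were imaged 10 days later under isoflurane 1.5%. The 18F tracer was scanned by PET-CT (about 80 min acquisition) before and after competition. […] Read-out was the tumor/muscle ratio.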

Nucleic Acid [3] = test: Ratio of drug uptake in tumor to muscle in human A2780 cells xenografted Nu/Nu mouse at 2 mg in 100 uL of 60% PEG400 40% water, ip administered as 2 dose every 24 hrs interval measured after 3 hrs of post last dose by PET-CT analysis; format: ADME, organism-based; settings: in vivo
Method in brief: (§1)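 Nu/Nu mice (n = 5) bearing subcutaneous flank A2780 human ovarian cancer xenografts (10⁶ cells in Matrigel per flank), imaged 10 days after implantation. ¹⁸F-labelled tracer PET-CT under isoflurane anaesthesia (1.5%, O₂ 2 L/min), each acquisition ~80 min. […] Read-out: tumor/muscle uptake ratio.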

Nucleic Acid [4] = test: Ratio of drug uptake in tumor to muscle in human A2780 cells xenografted Nu/Nu mouse at 2 mg in 100 uL of 60% PEG400 40% water, ip after 3 hrs by PET-CT analysis; format: ADME, organism-based; settings: in vivo; method in brief: as §1
[5] = Initial half life in iv dosed mouse plasma; format: ADME, organism-based; settings: read-out: alphat1/2
Mus musculus [6] = test: Biodistribution in C57BL/6 mouse whole blood at 243 +/- 25 uCi, iv using 60% PEG400, 40% water formulation; format: ADME, organism-based; settings: in vivo
Method in brief: (§2)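 The 18F tracer was given to C57BL/6 mice by tail-vein iv bolus, n = 3 per vehicle. Vehicles were 60% PEG400 in water, 10% DMSO in water, or 20% DMAC:Solutol (1:1) in saline. Serial retro-orbital blood was drawn into tared capillary tubes, weighed and gamma-counted to give the blood time-activity curve.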

Mus musculus [7] = test: Biodistribution in C57BL/6 mouse whole blood at 243 +/- 25 uCi, iv using 10% DMSO, 90% water formulation; format: ADME, organism-based; settings: in vivo; method in brief: as §2
Mus musculus [8] = test: Biodistribution in C57BL/6 mouse whole blood at 243 +/- 25 uCi, iv using […] dimethylacetamide, 10% Solutol HS15, 80% PBS formulation; format: ADME, organism-based; settings: in vivo; method in brief: as §2
Kidney = test: Biodistribution in C57BL/6 mouse kidney at 241 +/- 18 uCi, iv; format: ADME, organism-based; settings: in vivo
Method in brief: (§3)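 Six C57BL/6 mice got the 18F tracer by tail-vein iv injection. Groups were sacrificed at 1 h (n = 3) and 3 h (n = 3) after dosing. Tissues were excised and weighed, and 18F activity was counted by gamma counter. Values are expressed as % injected dose per gram of tissue.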

Liver = test: Biodistribution in C57BL/6 mouse liver at 241 +/- 18 uCi, iv; format: ADME, organism-based; settings: in vivo; method in brief: as §3
Blood = test: Biodistribution in C57BL/6 mouse blood at 241 +/- 18 uCi, iv; format: ADME, organism-based; settings: in vivo; method in brief: as §3
Heart = test: Biodistribution in C57BL/6 mouse heart at 241 +/- 18 uCi, iv; format: ADME, organism-based; settings: in vivo; method in brief: as §3
Mus musculus [9] = test: Biodistribution in C57BL/6 mouse thymus at 241 +/- 18 uCi, iv; format: ADME, organism-based; settings: in vivo; method in brief: as §3
Brain = test: Biodistribution in C57BL/6 mouse brain at 241 +/- 18 uCi, iv; format: ADME, organism-based; settings: in vivo; method in brief: as §3

Histone deacetylase 2, sequence (Q92769 whole entry): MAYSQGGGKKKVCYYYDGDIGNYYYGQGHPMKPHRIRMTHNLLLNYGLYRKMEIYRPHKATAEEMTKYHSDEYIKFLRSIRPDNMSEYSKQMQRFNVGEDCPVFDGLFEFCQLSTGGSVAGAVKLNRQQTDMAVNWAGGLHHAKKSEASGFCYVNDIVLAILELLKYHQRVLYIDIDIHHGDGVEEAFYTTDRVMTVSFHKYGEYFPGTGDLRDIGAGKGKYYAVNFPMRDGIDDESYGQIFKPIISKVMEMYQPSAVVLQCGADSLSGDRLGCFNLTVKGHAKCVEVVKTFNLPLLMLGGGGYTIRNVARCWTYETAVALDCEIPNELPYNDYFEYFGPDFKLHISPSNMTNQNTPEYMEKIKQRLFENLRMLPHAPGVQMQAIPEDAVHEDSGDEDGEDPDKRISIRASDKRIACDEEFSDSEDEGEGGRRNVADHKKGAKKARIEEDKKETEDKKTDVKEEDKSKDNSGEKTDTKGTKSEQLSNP
Histone deacetylase 1, sequence (Q13547 whole entry): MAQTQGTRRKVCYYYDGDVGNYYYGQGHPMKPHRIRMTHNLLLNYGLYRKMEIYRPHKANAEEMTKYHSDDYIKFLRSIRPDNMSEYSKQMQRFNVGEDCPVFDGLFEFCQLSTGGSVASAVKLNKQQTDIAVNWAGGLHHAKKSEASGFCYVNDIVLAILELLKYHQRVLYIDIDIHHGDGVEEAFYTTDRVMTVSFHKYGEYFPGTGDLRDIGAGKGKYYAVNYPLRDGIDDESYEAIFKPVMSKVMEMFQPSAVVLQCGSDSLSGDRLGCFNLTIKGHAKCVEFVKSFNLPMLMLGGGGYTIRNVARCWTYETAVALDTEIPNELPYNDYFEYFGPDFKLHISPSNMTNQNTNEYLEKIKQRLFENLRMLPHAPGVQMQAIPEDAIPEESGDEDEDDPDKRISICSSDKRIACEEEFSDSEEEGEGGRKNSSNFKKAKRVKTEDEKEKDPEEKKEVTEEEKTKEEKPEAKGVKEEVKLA
Histone deacetylase 3, sequence (O15379 whole entry): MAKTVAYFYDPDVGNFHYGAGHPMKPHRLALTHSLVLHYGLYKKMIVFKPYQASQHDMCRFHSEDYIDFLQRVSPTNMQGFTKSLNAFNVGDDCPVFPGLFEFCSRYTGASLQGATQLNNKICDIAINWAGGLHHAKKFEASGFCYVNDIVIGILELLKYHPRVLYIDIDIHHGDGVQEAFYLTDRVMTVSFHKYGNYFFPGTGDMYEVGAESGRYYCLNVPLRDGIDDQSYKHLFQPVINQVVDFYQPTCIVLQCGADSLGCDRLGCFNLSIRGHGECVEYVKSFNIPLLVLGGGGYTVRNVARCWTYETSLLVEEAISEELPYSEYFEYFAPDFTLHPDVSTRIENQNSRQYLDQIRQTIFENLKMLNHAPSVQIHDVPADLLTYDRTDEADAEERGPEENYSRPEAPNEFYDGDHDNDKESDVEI

Row | IC50 (Histone deacetylase 1) [nM] | IC50 (Histone deacetylase 2) [nM] | IC50 (Histone deacetylase 3) [nM] | IC50 [1] [nM] | Drug uptake (Mus musculus [2]) | Ratio (Nucleic Acid [3]) | Ratio (Nucleic Acid [4]) | half-life [5] [min] | Drug uptake (Mus musculus [6]) [% ID/g] | Drug uptake (Mus musculus [7]) [% ID/g] | Drug uptake (Mus musculus [8]) [% ID/g] | Drug uptake (Kidney) | Drug uptake (Liver) | Drug uptake (Blood) | Drug uptake (Heart) | Drug uptake (Mus musculus [9]) | Drug uptake (Brain) | Structure (SMILES)
1 | 9 | 12.7 | 23.9 | 50.2 | – | – | – | – | – | – | – | – | – | – | – | – | – | O=C(CCCCCCC(=O)Nc1ccc([19F])cc1)NO
2 | – | – | – | – | tde | 1.3 | 1.7 | < 1 | < 1 | 3 | 6 | Active | Active | Active | Active | Active | Active | O=C(CCCCCCC(=O)Nc1ccc([18F])cc1)NO
